Assay results collected from several papers.
Lines come from different studies, so protocols differ.
DRD3: D(3) dopamine receptor (DRD3, Homo sapiens, UniProt P35462)
SLC6A3: Sodium-dependent dopamine transporter (SLC6A3, Homo sapiens, UniProt Q01959)
CASP3: Caspase-3 (CASP3, Homo sapiens, UniProt P42574)
PPARG: Peroxisome proliferator-activated receptor gamma (PPARG, Homo sapiens, UniProt P37231)

Structure (SMILES) | target | read-out | mode | technique | notes | Ki [nM]
CN1CCN(c2ccc(-c3ccnn3-c3ccc(S(N)(=O)=O)cc3)cc2)CC1 | Carbonic anhydrase 12 (CA12, Homo sapiens, UniProt O43570) | enzyme activity | inhibitor | stopped-flow | – | 404
Oc1cccc(CCC2=NCCN2Cc2ccccc2)c1 | DRD3 | ligand displacement | – | radioligand | – | 1260
CC(C)c1nc2cc(OCCCCN3CCN(c4cccc5c4OCCO5)CC3)ccc2s1 | SLC6A3 | ligand displacement | – | radioligand | – | 2500
c1ccc(CCC2=NCCN2CCc2ccccc2)cc1 | DRD3 | ligand displacement | – | radioligand | – | > 10000
COc1ccc2c(c1)C(=O)N(CCCN1CCN(c3ccccc3OC)CC1)C2 | DRD3 | ligand displacement | – | radioligand | – | 389
OC[C@@]12C[C@@H]1[C@@H](n1cnc3c(NC(C4CCCC4)C4CCCC4)nc(Cl)cc31)[C@H](O)[C@@H]2O | SLC6A3 | cell-free assay | – | radioligand | – | 3900
O=c1cc(-c2ccc(O)c(O)c2)oc2cc(O)cc(O)c12 | CASP3 | enzyme activity | inhibitor | fluorescence | – | 181000
Cc1nc2cc(OCCCCN3CCN(c4cccc(Cl)c4Cl)CC3)ccc2s1 | SLC6A3 | ligand displacement | – | radioligand | – | 690
CC1Cc2ccccc2N1C(=O)CCCN(C)[C@@H]1Cc2cccc3[nH]c(=O)n(c23)C1 (stereo partly shown) | DRD3 | ligand displacement | – | radioligand | cell membranes | 3340
O=C(O[C@@H]1Cc2c(O)cc(O[C@H]3O[C@H](CO)[C@@H](O)[C@H](O)[C@H]3O)cc2O[C@@H]1c1cc(O)c(O)c(O)c1)c1cc(O)c(O)c(O)c1 | Maltase-glucoamylase (Homo sapiens, UniProt O43451) | enzyme activity | inhibitor | – | – | 7880
CN(CCCCNC(=O)c1cc2ccccc2[nH]1)[C@@H]1Cc2cccc3[nH]c(=O)n(c23)C1 | DRD3 | ligand displacement | – | radioligand | cell membranes | 82.7
CCN(CC)c1ccc(C2Nc3ccc(C(=O)c4ccccc4)cc3NC3=C2C(=O)CC(C)(C)C3)cc1 (stereo not shown) | SLC6A3 | cell-free assay | – | radioligand | – | > 10000
CN(CCCCNC(=O)c1ccc2scnc2c1)[C@@H]1Cc2cccc3[nH]c(=O)n(c23)C1 | DRD3 | ligand displacement | – | radioligand | cell membranes | 427
O=C1CSC(=S)N1NC(=S)SSC(=S)NN1C(=O)CSC1=S | Tyrosine-protein phosphatase non-receptor type 22 (PTPN22, Homo sapiens, UniProt Q9Y2R2) | enzyme activity | inhibitor | fluorescence | – | 1100
CC(=O)N[C@@H](CCCCNC(=O)CSCCNC(=O)CCNC(=O)[C@H](O)C(C)(C)COP(=O)(O)OP(=O)(O)OC[C@H]1O[C@@H](n2cnc3c(N)ncnc32)[C@H](O)[C@@H]1OP(=O)(O)O)C(N)=O | Histone acetyltransferase type B catalytic subunit (Homo sapiens, UniProt O14929) | enzyme activity | inhibitor | radiometric | – | 74800
O=c1c(O)c(-c2cc(O)c(O)c(O)c2)oc2cc(O)cc(O)c12 | CASP3 | enzyme activity | inhibitor | fluorescence | – | 68700
CC1(C)C=Cc2c(cc3oc(-c4ccccc4)c(O)c(=O)c3c2O)O1 | PPARG | cell-free assay | – | TR-FRET | – | 3200
CN(CCCCNC(=O)c1nc2ccccc2s1)[C@@H]1Cc2cccc3[nH]c(=O)n(c23)C1 | DRD3 | ligand displacement | – | radioligand | cell membranes | 403
CN(CCOc1ccc(CC2SC(=O)N(CC(=O)OC(C)(C)C)C2=O)cc1)c1ccccn1 (stereo not shown) | PPARG | ligand displacement | – | TR-FRET | – | 103
